Measurements taken from article PMC8926038 (Multiple sclerosis and related disorders, 2022).
Structures can show the parent of a compound that is named as a salt.

Tests used:
[1] = system: C3 secretion from inflammation-induced astrocytes; test: C3 secretion; assay type: cell-based, human
Method in brief: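 Primary human cortical astrocytes on PLL-coated plates; after 24 h, medium replaced with 50% v/v supernatant from resting or LPS (100 ng/ml) plus CD3/CD28 bead-stimulated PBMC, with test compound or matched DMSO. Screen run twice at single concentrations; titrations at 0–1000 nM (n = 3), IC50 from best-fit curves. Supernatant C3 by ELISA at 24 h, reported as % of stimulated DMSO after unstimulated subtraction.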

astrocytes = settings: in vitro pre-treatment, 25 μM, stimulation with IL1β; ref Galloway et al., 2017; cited from earlier work
[2] = doses over 400 mg/day; ref Utili et al., 1977; cited from earlier work
[3] = system: secretome of inflammation-induced astrocytes; assay type: cell-based, human; settings: SOMAscan, n = 1; for secretion of "toxic astrocyte signature" biomarkers: normalized toxic vs resting astrocytes index
[4] = system: human induced pluripotent stem cells (iPSCs)-differentiated astrocytes; settings: pretreatment, in the presence of inflammatory stimuli; ref Colombo et al., 2020; cited from earlier work
[5] = inflammation-induced astrocytes

COC(=O)/C=C/C(=O)OC [DMF, dimethyl fumarate]
C3 secretion by astrocytes ([1]; library screen at 100 nM): not at 100 nM | C3 secretion by astrocytes ([1]; library screen at 10 μM): inhibited | secretion of proinflammatory cytokines and oxidative stress (astrocytes): reduced

O=C1CN(/N=C/c2ccc(-c3ccc([N+](=O)[O-])cc3)o2)C(O)=N1 [Dantrolene]
hepatotoxicity [2]: serious hepatotoxicity | inhibition of secretion of C3 ([1]; drug library screen): 77.7%

CC(C)c1cc(-c2n[nH]c(=O)n2-c2ccc3c(ccn3C)c2)c(O)cc1O [Ganetespib]
secretion of proteins from astrocytes not activated by inflammatory stimuli [3]: inhibited | secretion of "toxic astrocyte signature" biomarkers [3]: strongly reduced secretion of all biomarkers

CO[C@H]1C[C@@H]2CC[C@@H](C)[C@@](O)(O2)C(=O)C(=O)N2CCCC[C@H]2C(=O)O[C@H]([C@H](C)C[C@@H]2CC[C@@H](O)[C@H](OC)C2)CC(=O)[C@H](C)/C=C(\C)[C@@H](O)[C@@H](OC)C(=O)[C@H](C)C[C@H](C)/C=C/C=C/C=C/1C [Rapamycin]
secretion of "toxic astrocyte signature" biomarkers [3]: did not have potent effect on secretion of most | secretion of CCL20, TNFAIP6 and CFB [3, 5]: elevated | secretion of CCL20 and CCL8 [3, 5]: increased | secretion of SERPINA3 [3, 5]: failed to inhibit

CCCCCCCCc1ccc(CCC(N)(CO)CO)cc1 [fingolimod]
secretion of proinflammatory cytokines [4]: reduced

CCc1cc(/C(C)=N/OCc2ccc(C3CCCCC3)c(C(F)(F)F)c2)ccc1CN1CC(C(=O)O)C1 [siponimod]
secretion of proinflammatory cytokines [4]: reduced
